The values that follow come from publication PMC6656940 (CPT: Pharmacometrics & Systems Pharmacology, 2019).

The structures appear in SMILES notation. Where two headings read alike, the source gives them in different places.

For data set [1], the system named is CYP3A4. In words: Clearance of ACP-5862 in human liver microsomes. Format: in vitro ADME. The following applies: assigned to CYP3A4.
For data set [2] the following is noted: cited from earlier work.
For the next data set, the target named is CYP2C19 (Homo sapiens, UniProt P33261). In words: In vitro competitive inhibition of CYP2C19. Format: in vitro ADME. The settings on record: read-out: CYP2C19 Ki; reversible inhibition.
Sequence of CYP2C19 (P33261 whole entry): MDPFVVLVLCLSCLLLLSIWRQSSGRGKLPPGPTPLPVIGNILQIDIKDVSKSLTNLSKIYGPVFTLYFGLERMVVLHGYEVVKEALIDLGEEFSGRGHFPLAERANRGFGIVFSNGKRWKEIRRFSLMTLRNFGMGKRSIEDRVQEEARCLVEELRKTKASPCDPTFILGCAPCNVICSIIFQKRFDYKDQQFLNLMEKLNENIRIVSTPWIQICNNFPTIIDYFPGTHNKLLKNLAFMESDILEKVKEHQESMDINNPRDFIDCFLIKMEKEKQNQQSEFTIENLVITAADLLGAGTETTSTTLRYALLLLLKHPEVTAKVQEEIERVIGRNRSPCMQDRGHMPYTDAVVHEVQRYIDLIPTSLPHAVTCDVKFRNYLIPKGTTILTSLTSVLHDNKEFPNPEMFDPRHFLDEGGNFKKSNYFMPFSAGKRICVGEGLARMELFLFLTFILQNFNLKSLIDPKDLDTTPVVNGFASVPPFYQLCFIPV
The target of a further data set is CYP2C9 (Homo sapiens, UniProt P11712). In words: In vitro competitive inhibition of CYP2C9. Format: in vitro ADME.
Sequence of CYP2C9 (P11712 whole entry): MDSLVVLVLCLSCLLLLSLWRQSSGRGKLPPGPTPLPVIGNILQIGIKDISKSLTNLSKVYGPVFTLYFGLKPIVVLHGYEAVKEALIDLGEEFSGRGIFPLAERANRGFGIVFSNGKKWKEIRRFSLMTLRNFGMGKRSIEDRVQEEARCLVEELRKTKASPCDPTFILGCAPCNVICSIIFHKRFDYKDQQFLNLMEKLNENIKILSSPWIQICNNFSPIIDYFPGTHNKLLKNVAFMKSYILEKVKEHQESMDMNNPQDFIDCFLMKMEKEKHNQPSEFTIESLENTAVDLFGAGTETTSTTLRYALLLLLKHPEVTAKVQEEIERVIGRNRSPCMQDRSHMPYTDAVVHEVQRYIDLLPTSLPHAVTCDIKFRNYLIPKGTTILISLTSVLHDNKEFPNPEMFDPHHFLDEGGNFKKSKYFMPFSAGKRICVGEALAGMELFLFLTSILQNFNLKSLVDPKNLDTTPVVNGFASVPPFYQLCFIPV
For a further data set, the system named is BTK. The settings on record: cited from earlier work.
The target of a further data set is T1, CYP2C8 (Homo sapiens, UniProt P10632).
T1 sequence (P10632 1-490): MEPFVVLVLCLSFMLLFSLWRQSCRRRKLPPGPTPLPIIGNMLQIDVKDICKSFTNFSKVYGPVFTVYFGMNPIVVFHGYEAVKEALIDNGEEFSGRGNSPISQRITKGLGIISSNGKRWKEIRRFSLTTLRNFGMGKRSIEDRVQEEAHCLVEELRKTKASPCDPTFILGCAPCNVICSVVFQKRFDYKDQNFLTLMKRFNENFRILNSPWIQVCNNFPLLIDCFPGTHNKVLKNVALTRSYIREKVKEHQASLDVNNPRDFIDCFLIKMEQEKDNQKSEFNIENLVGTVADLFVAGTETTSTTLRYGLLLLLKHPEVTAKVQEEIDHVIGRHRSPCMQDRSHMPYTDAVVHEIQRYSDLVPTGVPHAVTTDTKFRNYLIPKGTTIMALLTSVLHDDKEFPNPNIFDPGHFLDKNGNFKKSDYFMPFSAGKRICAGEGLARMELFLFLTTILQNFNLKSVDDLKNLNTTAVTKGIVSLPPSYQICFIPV
In words: In vitro competitive and time-dependent inhibition of CYP2C8. The class given is in vitro ADME.

A short description of data set [3]: Unbound fraction in plasma. Format: in vitro ADME.
A short description of data set [4]: Blood-to-plasma partition ratio. The class given is in vitro ADME.
The conditions of data set [5]: cited from earlier work. This is another data set of the same source.
Data set [6] can be described thus: Physicochemical properties. The settings on record: Experimental data.
In the next data set the test system is human hepatocytes. In words: Metabolite profiling of 14C-acalabrutinib in human hepatocytes. The class given is in vitro ADME. The settings on record: 20 μM 14C-acalabrutinib. Summed up:
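14C-labelled test compound at 20 μM was incubated with human hepatocytes from two male donors for qualitative metabolite profiling. Metabolism was apportioned between glutathione and CYP-mediated pathways, and the CYP3A share of CYP metabolite formation was estimated.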

For data set [7], the target named is T2, P-gp (Homo sapiens, UniProt P08183). In words: In vitro P-gp inhibition. Format: in vitro ADME.
T2 sequence (P08183 whole entry): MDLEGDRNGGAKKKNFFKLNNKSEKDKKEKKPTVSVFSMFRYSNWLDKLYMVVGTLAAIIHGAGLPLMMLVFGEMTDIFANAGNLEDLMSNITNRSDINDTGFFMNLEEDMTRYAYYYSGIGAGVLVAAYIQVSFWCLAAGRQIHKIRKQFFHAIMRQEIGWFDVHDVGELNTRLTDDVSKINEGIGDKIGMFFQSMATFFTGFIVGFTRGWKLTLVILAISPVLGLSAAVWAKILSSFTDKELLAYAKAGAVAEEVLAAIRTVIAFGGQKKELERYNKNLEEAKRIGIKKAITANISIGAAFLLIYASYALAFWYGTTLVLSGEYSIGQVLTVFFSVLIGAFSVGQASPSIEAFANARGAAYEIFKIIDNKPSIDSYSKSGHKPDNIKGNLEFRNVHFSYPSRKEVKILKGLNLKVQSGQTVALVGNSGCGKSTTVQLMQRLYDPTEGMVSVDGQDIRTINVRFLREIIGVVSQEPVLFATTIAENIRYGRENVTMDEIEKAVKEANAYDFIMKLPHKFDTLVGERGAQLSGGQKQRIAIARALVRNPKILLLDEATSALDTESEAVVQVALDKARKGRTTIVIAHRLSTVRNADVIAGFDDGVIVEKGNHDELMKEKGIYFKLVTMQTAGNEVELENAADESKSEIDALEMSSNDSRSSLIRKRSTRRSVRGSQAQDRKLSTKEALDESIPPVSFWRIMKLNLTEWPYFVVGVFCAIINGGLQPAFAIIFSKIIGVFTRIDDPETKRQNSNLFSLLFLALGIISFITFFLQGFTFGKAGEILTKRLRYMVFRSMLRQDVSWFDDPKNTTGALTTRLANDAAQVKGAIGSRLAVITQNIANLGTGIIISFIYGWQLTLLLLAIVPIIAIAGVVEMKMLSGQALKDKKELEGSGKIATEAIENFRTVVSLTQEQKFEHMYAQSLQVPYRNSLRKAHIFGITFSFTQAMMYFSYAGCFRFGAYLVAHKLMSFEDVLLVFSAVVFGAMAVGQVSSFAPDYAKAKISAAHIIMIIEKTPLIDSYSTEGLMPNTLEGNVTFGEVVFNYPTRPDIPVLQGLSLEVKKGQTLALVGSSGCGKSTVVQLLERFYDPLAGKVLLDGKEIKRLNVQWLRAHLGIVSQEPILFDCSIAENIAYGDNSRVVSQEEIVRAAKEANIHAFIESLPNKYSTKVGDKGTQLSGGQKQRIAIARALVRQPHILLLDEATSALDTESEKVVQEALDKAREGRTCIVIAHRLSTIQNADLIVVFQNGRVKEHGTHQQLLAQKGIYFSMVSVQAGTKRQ
The nature of data set [8]: PBPK model input parameters predicted, optimized or estimated in Simcyp. More on the design: species or system human.
Data set [9] is described as follows: Clinical pharmacokinetics of acalabrutinib and ACP-5862. The class given is in vivo, human. The following applies: ACE-HV-001, oral. Summed up: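 Healthy subjects in a phase I dose-escalation study (ACE-HV-001) received single oral acalabrutinib doses of 25, 50, 75 or 100 mg (cohorts 3–6). In vivo total clearance was taken from this study's plasma concentration–time data.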

For data set [10] the following is noted: clinical DDI study with rifampicin; cited from earlier work.
The test system of data set [11] is CYP3A4. Format: in vitro ADME. The settings on record: any concentration evaluated.
The target in data set [12] is T2, P-gp. In words: Efflux in MDCKII-MDR1 cells. Format: in vitro ADME. The following applies: dog, MDCK-MDR1.
For data set [13], the system named is patients with relapsed CLL. The following applies: median follow-up 14.3 months; cited from earlier work.
Data set [14] concerns the target CYP3A4 (Homo sapiens, UniProt P08684). In words: biochemical. Format: in vitro ADME.
For the next data set, the system named is CYP1A2. In words: In vitro CYP induction, CYP1A2 marker substrate. The class given is in vitro ADME. The following applies: any concentration evaluated.
The next data set has as its system CYP2B6. In words: In vitro CYP induction, CYP2B6 marker substrate. The following applies: any concentration evaluated. Format: in vitro ADME.
The test system of data set [15] is patients with relapsed/refractory mantle cell lymphoma. The following applies: median follow-up 15.2 months; cited from earlier work.
The conditions of data set [16]: with strong CYP3A inhibitor clarithromycin; cited from earlier work.

Sequence of CYP3A4 (Homo sapiens, UniProt P08684) (P08684 whole entry): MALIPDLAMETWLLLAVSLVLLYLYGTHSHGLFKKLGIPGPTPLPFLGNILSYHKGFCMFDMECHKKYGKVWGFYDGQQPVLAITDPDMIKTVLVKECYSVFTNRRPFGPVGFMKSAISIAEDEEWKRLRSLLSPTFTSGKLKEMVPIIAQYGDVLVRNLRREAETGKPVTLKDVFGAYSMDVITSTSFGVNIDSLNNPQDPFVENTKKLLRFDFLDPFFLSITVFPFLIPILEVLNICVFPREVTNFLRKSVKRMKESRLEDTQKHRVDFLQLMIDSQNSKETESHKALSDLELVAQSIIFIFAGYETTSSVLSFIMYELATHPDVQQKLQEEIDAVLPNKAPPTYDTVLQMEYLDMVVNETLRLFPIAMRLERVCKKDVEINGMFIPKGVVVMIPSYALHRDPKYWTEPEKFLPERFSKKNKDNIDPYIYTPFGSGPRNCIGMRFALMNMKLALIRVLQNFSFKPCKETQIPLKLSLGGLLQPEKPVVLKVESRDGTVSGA

Consider `CC#CC(=O)NCCCC(=O)c1nc(-c2ccc(C(=O)Nc3ccccn3)cc2)c2c(N)nccn12` [ACP‐5862], for which the “Clint in vitro HLM, CYP3A4” value in the data set on CYP3A4 [1] was determined as 23.6 µL/min/mg. Besides, the “ACP-5862-related metabolites, share of total dose” value in [2] (human mass balance study) is on record as 10%. Moreover, the Ki on CYP2C19 came out at 8.5 µM. Also, the Ki on CYP2C9 (read-out: CYP2C9 Ki, reversible inhibition) stood at 3.35 µM. Besides, the “potency for BTK inactivation relative to parent acalabrutinib” value in the data set with BTK was ~ 50%. The Ki on CYP2C8 (read-out: CYP2C8 KI, time-dependent inhibition) turned out to be 4 µM. The molecule also had a CYP2C8 kinact on CYP2C8 (time-dependent inhibition) of 0.72 h⁻¹. The “fu,plasma (unbound fraction in plasma)” value in [3] (Experimental data) is given as 0.013. In addition, the “B/P ratio (blood-to-plasma ratio)” value in data set [4] (Experimental data) stood at 0.65. Further, the “CLR (renal clearance)” value in [5] (ACP-5862, reported in ACE-HV-009) is 0.3 L/h. The half-life in data set [5] (ACP-5862 after single oral dose of 100 mg acalabrutinib) was 6.9 h. Besides, in [6], the Compound type result was “Diprotic base”, the logP was 2.72, the “pKa (first value)” value was 3.41 and the “pKa (second value)” value amounted to 4.49.
For the molecule `CC#CC(=O)N1CCC[C@H]1c1nc(-c2ccc(C(=O)Nc3ccccn3)cc2)c2c(N)nccn12` [Acalabrutinib], the “unchanged acalabrutinib, share of excreted dose” value in [2] (human mass-balance study) is reported as 1.2%. For the same molecule, the “share of CYP3A in the formation of CYP metabolites” value with human hepatocytes is given as ~ 90%. In addition, in the data set on human hepatocytes (two male donors), the “relative contribution of CYP-mediated metabolic pathway” value came out at 79%. Besides, the “relative contribution of glutathione metabolic pathway” value with human hepatocytes (two male donors) came out at 21%. On P-gp [7], the P-gp inhibition entry was “not a P‐gp inhibitor”. Further, the “CYP3A4 CLint” value was 9.63 µL/min/pmol in data set [8] (Retrograde model, total CYP3A4 clearance) and 8.14 µL/min/pmol in [8] (the rest to other metabolites). Further, the microsomal CLint in data set [8] (human, liver microsomes) was 290 µL/min/mg. In addition, the Ki on CYP2C9 was found to be 11.3 µM; at CYP2C8 it was 20.6 µM; on CYP3A4 [14] (CYP3A4 Ki, reversible inhibition) it was 23.9 µM. Also, the “in vivo total clearance” value in data set [9] stood at 169 L/h. The “acalabrutinib AUC with rifampicin, reduced to % of control” value in [10] is on record as ~ 20%. Besides, the fraction unbound in data set [3] (plasma) was determined as 0.026. Further, in data set [4] (blood), the blood plasma ratio was determined as 0.787. Also, the “CLR (renal clearance)” value in data set [5] (clinical study ACE-HV-009) was 1.33 L/h. Moreover, in data set [5] (healthy subjects), the absolute oral bioavailability is given as 25%. Further, the oral half-life result in [5] (healthy subjects) is listed as “about 1.57 hours”. In addition, in data set [5] (patients), the “accumulation after multiple doses” value is “no accumulation”. Also, the “induction of metabolism of CYP3A4 marker substrate” value with CYP3A4 [11] was “did not cause significant induction”. The efflux ratio at 1 μM on P-gp [12] turned out to be 42. Besides, the overall response rate in [13] is 95%. Besides, the kinact on CYP3A4 [14] (human) is 0.000308 s⁻¹. Besides, the “induction of metabolism of CYP1A2 marker substrate” value in the data set with CYP1A2 is given as “did not cause significant induction”. The Compound type result in data set [6] is given as “Diprotic base”. In [6] (pKa (first value)), this molecule gave a pKa of 3.54. The “induction of metabolism of CYP2B6 marker substrate” value with CYP2B6 is “did not cause significant induction”. Besides, the “investigator-assessed overall response rate” value in data set [15] is on record as 81%.
For `CCN1CCN(Cc2ccc(Nc3ncc(F)c(-c4cc(F)c5nc(C)n(C(C)C)c5c4)n3)nc2)CC1` [abemaciclib], the increase in exposure in data set [16] is reported as 3.4 fold.

Broadly, the half-life is how long it takes for the measured level to halve. One may read the logP as a log measure of how a compound divides between an organic and an aqueous phase. A lower logP goes with a more hydrophilic compound. As usually defined, the microsomal CLint is the capacity of the preparation to metabolise the compound, expressed as a volume cleared per time. For orientation: fraction unbound means the share of the substance not bound to proteins or other matrix. Higher therefore signals weak binding. One may read the efflux ratio as the permeability from basolateral to apical divided by that in the opposite direction, in the common usage. The kinact is the rate constant of inactivation at saturating inhibitor. The term pKa denotes the pH at which an ionisable group is half protonated. A high value points to a weaker acid or stronger base.
